# Laboratory results published in ChEMBL document CHEMBL1240415, “Design, synthesis and antimicrobial activities of some new quinoline derivatives carrying 1,2,3-triazole moiety” (2010).
# Tests used:
# Type in all cases: functional
# [1] = test system: Staphylococcus aureus; test: Antibacterial activity against Staphylococcus aureus ATTC 25923 after 3 to 4 days by serial plate dilution method; conditions: for MIC: Staphylococcus aureus, ATTC 25923
# Summary of the method: (§1)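 Serial dilutions in Mueller-Hinton broth in tubes, pH adjusted to 5.0 with phosphate buffer. Inoculated with a standardized bacterial suspension and incubated 16–18 h at 37 °C. MIC is the lowest concentration with no visible growth, tested over 6.25–100 µg/mL. Zones come from an agar well diffusion assay: compounds in DMSO are added to wells in seeded agar, DMSO control, triplicate plates, 37 °C for 3–4 days, inhibition zone diameter in mm.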
# [2] = test system: Escherichia coli; test: Antibacterial activity against Escherichia coli ATTC 25922 after 3 to 4 days by serial plate dilution method; conditions: for MIC: Escherichia coli, ATTC 25922; summary of the method: as §1
# [3] = test system: Pseudomonas aeruginosa; test: Antibacterial activity against Pseudomonas aeruginosa ATCC 27853 after 3 to 4 days by serial plate dilution method; conditions: for MIC: Pseudomonas aeruginosa, ATCC 27853; summary of the method: as §1
# [4] = test system: Klebsiella pneumoniae; test: Antibacterial activity against recultured Klebsiella pneumoniae after 3 to 4 days by serial plate dilution method; conditions: for MIC: Klebsiella pneumoniae; summary of the method: as §1
# [5] = test system: Streptococcus pyogenes; test: Antibacterial activity against Streptococcus pyogenes after 3 to 4 days by serial plate dilution method; conditions: for MIC: Streptococcus pyogenes; summary of the method: as §1
# [6] = test system: Aspergillus flavus; test: Antifungal activity against Aspergillus flavus NCIM 524 after 3 to 4 days by serial plate dilution method; conditions: for MIC: Aspergillus flavus, NCIM 524
# Summary of the method: (§2)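 Sabouraud agar made from peptone, glucose and agar in water, pH 5.7. Fungal spores suspended in normal saline and used to lawn the plates, which were dried 1 h at 37 °C. Wells punched and compounds added in DMSO, with a DMSO solvent control. Triplicate plates held at 37 °C for 3–4 days. Read-out is inhibition zone diameter.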
# [7] = test system: Aspergillus fumigatus; test: Antifungal activity against Aspergillus fumigatus NCIM 902 after 3 to 4 days by serial plate dilution method; conditions: for MIC: Aspergillus fumigatus, NCIM 902; summary of the method: as §2
# [8] = test system: Talaromyces marneffei; test: Antifungal activity against recultured Penicillium marneffei after 3 to 4 days by serial plate dilution method; conditions: for MIC: Talaromyces marneffei; summary of the method: as §2
# [9] = test system: Trichophyton mentagrophytes; test: Antifungal activity against recultured Trichophyton mentagrophytes after 3 to 4 days by serial plate dilution method; conditions: for MIC: Trichophyton mentagrophytes; summary of the method: as §2
# [10] = test system: Candida albicans; test: Antifungal activity against Candida albicans after 3 to 4 days by serial plate dilution method; conditions: for MIC: Candida albicans; summary of the method: as §2
Structure (SMILES),MIC [1] [µg/mL],MIC [2] [µg/mL],MIC [3] [µg/mL],MIC [4] [µg/mL],MIC [5] [µg/mL],MIC [6] [µg/mL],MIC [7] [µg/mL],MIC [8] [µg/mL],MIC [9] [µg/mL],MIC [10] [µg/mL],diameter of the inhibition zone (DIZ) [1] [mm],diameter of the inhibition zone (DIZ) [2] [mm],diameter of the inhibition zone (DIZ) [3] [mm],diameter of the inhibition zone (DIZ) [4] [mm],diameter of the inhibition zone (DIZ) [5] [mm],diameter of the inhibition zone (DIZ) [6] [mm],diameter of the inhibition zone (DIZ) [7] [mm],diameter of the inhibition zone (DIZ) [8] [mm],diameter of the inhibition zone (DIZ) [9] [mm],diameter of the inhibition zone (DIZ) [10] [mm]
COc1ccc2nc(C)cc(-n3cc(CN4CCN(c5ccc(F)cc5)CC4)nn3)c2c1,12.5,6.25,6.25,6.25,12.5,12.5,6.25,6.25,6.25,6.25,11,12,10,12,<10,10,14,12,10,12
COc1ccc2nc(C)cc(-n3cc(CNC4CCCCC4)nn3)c2c1,25,12.5,12.5,12.5,12.5,12.5,25,12.5,25,12.5,<10,10,11,10,12,12,<10,10,<10,11
CCC(C)NCc1cn(-c2cc(C)nc3ccc(OC)cc23)nn1 (configuration not stated),12.5,6.25,12.5,12.5,12.5,12.5,25,12.5,25,12.5,10,14,10,11,12,11,<10,10,<10,11
O=C(O)c1cn(C2CC2)c2cc(N3CCNCC3)c(F)cc2c1=O [CIPROFLOXACIN],–,–,–,6.25,6.25,–,–,–,–,–,22,30,16,23,25,–,–,–,–,–

# Continued by falling MIC [6], values first:
MIC [1] [µg/mL],MIC [2] [µg/mL],MIC [3] [µg/mL],MIC [4] [µg/mL],MIC [5] [µg/mL],MIC [6] [µg/mL],MIC [7] [µg/mL],MIC [8] [µg/mL],MIC [9] [µg/mL],MIC [10] [µg/mL],Structure (SMILES),diameter of the inhibition zone (DIZ) [1] [mm],diameter of the inhibition zone (DIZ) [2] [mm],diameter of the inhibition zone (DIZ) [3] [mm],diameter of the inhibition zone (DIZ) [4] [mm],diameter of the inhibition zone (DIZ) [5] [mm],diameter of the inhibition zone (DIZ) [6] [mm],diameter of the inhibition zone (DIZ) [7] [mm],diameter of the inhibition zone (DIZ) [8] [mm],diameter of the inhibition zone (DIZ) [9] [mm],diameter of the inhibition zone (DIZ) [10] [mm]
6.25,6.25,6.25,6.25,6.25,6.25,6.25,6.25,6.25,6.25,COc1ccc2nc(C)cc(-n3cc(CNC4CC4)nn3)c2c1,16,16,12,18,12,14,18,18,15,13
–,–,–,–,–,3.12,6.25,6.25,3.12,6.25,Cc1cc(C2CCCCC2)n(O)c(=O)c1.NCCO [CICLOPIROX OLAMINE],–,–,–,–,–,25,25,20,27,20
